In ChEMBL document CHEMBL5303300, “EUbOPEN Chemogenomics Library - Multiplex” (2023):
Several values for one entry are separate records, joined by “and”; a condition that tells them apart may be missing. Equal entries are not always repeated.

How the values were obtained:
U2OS = assay: Multiplex assay against U2OS; assay type: toxicity, cell-based; conditions: human, number of replicates 2
In short: (§1)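 Phenotypes for tubulin, mitochondrial mass and membrane permeability are expressed as per cents of healthy-nucleus cells. Cells were stained live at seeding with Hoechst33342, BioTracker Green Microtubule Cytoskeleton Dye, MitoTracker Red and Annexin V Alexa Fluor 680, then imaged after compound addition on a CQ1 microscope at 37°C and 5% CO2. Machine-learning gating in CellPathfinder separated Hoechst high-intensity objects from normal cells, divided normal cells by nuclear state (healthy, pyknosed, fragmented) and divided pyknosed cells into mitotic or apoptotic.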

Fibroblast = assay: Multiplex assay against human fibroblast; assay type: toxicity, cell-based; conditions: number of replicates 2; in short: as §1
[1] = 24 h, 1 µM, compound concentration 1 uM
[2] = 24 h, 10 µM, compound concentration 10 uM
[3] = 48 h, 1 µM, compound concentration 1 uM
[4] = 48 h, 10 µM, compound concentration 10 uM
[5] = 12 h, 1 µM, compound concentration 1 uM
[6] = 12 h, 10 µM, compound concentration 10 uM

Question: Which results are given for `CCCCOc1c(C(=O)c2c(F)cc(C)cc2F)c[nH]c2nncc1-2`?
Answer: Population Tubulin-Different-Phenotype (%) (U2OS; [1]): 76% and 79%; Population Apoptotic (%) (U2OS; [2]): 41% and 66%; Population Hoechst High Intensity Objects (%) (U2OS; [2]): 1% and 0%; Population Membrane Permeable-Phenotype (%) (U2OS; [2]): 6% and 2%; Population Mitochondria Different-Phenotype (%) (U2OS; [2]): 0%; Population Mitotic Cells (%) (U2OS; [2]): 58% and 33%; Population Normal (%) (U2OS; [2]): 98% and 100%; Population Tubulin-Different-Phenotype (%) (U2OS; [2]): 81% and 86%; Total Cell Count (U2OS; [2]): 187 and 205; Population Apoptotic (%) (U2OS; [3]): 37% and 67%; Population Fragmented Nuclei (%) (U2OS; [3]): 5% and 4%; Population Healthy Nuclei (%) (U2OS; [3]): 71% and 88%; Population Hoechst High Intensity Objects (%) (U2OS; [3]): 0%; Population Membrane Permeable-Phenotype (%) (U2OS; [3]): 4% and 2%; Population Mitochondria Different-Phenotype (%) (U2OS; [3]): 4% and 1%; Population Mitotic Cells (%) (U2OS; [3]): 62% and 32%; Population Normal (%) (U2OS; [3]): 100% and 99%; Population Tubulin-Different-Phenotype (%) (U2OS; [3]): 77% and 74%; Population Apoptotic (%) (U2OS; [4]): 35% and 75%; Population Hoechst High Intensity Objects (%) (U2OS; [4]): 0%; Population Membrane Permeable-Phenotype (%) (U2OS; [4]): 7% and 4%; Population Mitochondria Different-Phenotype (%) (U2OS; [4]): 0%; Population Mitotic Cells (%) (U2OS; [4]): 64% and 24%; Population Normal (%) (U2OS; [4]): 100%; Population Tubulin-Different-Phenotype (%) (U2OS; [4]): 73% and 77%; Total Cell Count (U2OS; [4]): 291 and 241; Population Apoptotic (%) (Fibroblast; [5]): 52% and 40%; Population Fragmented Nuclei (%) (Fibroblast; [5]): 11% and 8%; Population Healthy Nuclei (%) (Fibroblast; [5]): 61% and 73%; Population Hoechst High Intensity Objects (%) (Fibroblast; [5]): 0%; Population Membrane Permeable-Phenotype (%) (Fibroblast; [5]): 8% and 5%; Population Mitochondria Different-Phenotype (%) (Fibroblast; [5]): 0%; Population Mitotic Cells (%) (Fibroblast; [5]): 47% and 60%; Population Normal (%) (Fibroblast; [5]): 100%; Population Pyknosed Nuclei (%) (Fibroblast; [5]): 27% and 18%; Population Tubulin-Different-Phenotype (%) (Fibroblast; [5]): 21% and 12%; Total Cell Count (Fibroblast; [5]): 200 and 276; Population Apoptotic (%) (Fibroblast; [6]): 57% and 64%; Population Fragmented Nuclei (%) (Fibroblast; [6]): 10% and 8%; Population Healthy Nuclei (%) (Fibroblast; [6]): 64% and 57%; Population Hoechst High Intensity Objects (%) (Fibroblast; [6]): 0%; Population Membrane Permeable-Phenotype (%) (Fibroblast; [6]): 2% and 8%; Population Mitochondria Different-Phenotype (%) (Fibroblast; [6]): 1% and 0%; Population Mitotic Cells (%) (Fibroblast; [6]): 42% and 35%; Population Normal (%) (Fibroblast; [6]): 99%; Population Pyknosed Nuclei (%) (Fibroblast; [6]): 25% and 33%; Population Tubulin-Different-Phenotype (%) (Fibroblast; [6]): 22% and 19%; Total Cell Count (Fibroblast; [6]): 271 and 238; Population Apoptotic (%) (Fibroblast; [1]): 50% and 43%; Population Fragmented Nuclei (%) (Fibroblast; [1]): 14% and 7%; Population Healthy Nuclei (%) (Fibroblast; [1]): 55% and 66%; Population Hoechst High Intensity Objects (%) (Fibroblast; [1]): 0%; Population Membrane Permeable-Phenotype (%) (Fibroblast; [1]): 7%; Population Mitochondria Different-Phenotype (%) (Fibroblast; [1]): 0% and 1%; Population Mitotic Cells (%) (Fibroblast; [1]): 49% and 56%; Population Normal (%) (Fibroblast; [1]): 100%; Population Pyknosed Nuclei (%) (Fibroblast; [1]): 29% and 25%; Population Tubulin-Different-Phenotype (%) (Fibroblast; [1]): 26% and 11%; Total Cell Count (Fibroblast; [1]): 193 and 267; Population Apoptotic (%) (Fibroblast; [2]): 81% and 68%; Population Fragmented Nuclei (%) (Fibroblast; [2]): 10%; Population Healthy Nuclei (%) (Fibroblast; [2]): 64% and 51%; Population Hoechst High Intensity Objects (%) (Fibroblast; [2]): 0%; Population Membrane Permeable-Phenotype (%) (Fibroblast; [2]): 4%; Population Mitochondria Different-Phenotype (%) (Fibroblast; [2]): 1%; Population Mitotic Cells (%) (Fibroblast; [2]): 18% and 31%; Population Normal (%) (Fibroblast; [2]): 99% and 100%; Population Pyknosed Nuclei (%) (Fibroblast; [2]): 25% and 37%; Population Tubulin-Different-Phenotype (%) (Fibroblast; [2]): 27% and 18%; Total Cell Count (Fibroblast; [2]): 281 and 247; Population Apoptotic (%) (Fibroblast; [3]): 66% and 59%; Population Fragmented Nuclei (%) (Fibroblast; [3]): 18% and 9%; Population Healthy Nuclei (%) (Fibroblast; [3]): 53% and 64%; Population Hoechst High Intensity Objects (%) (Fibroblast; [3]): 1% and 0%; Population Membrane Permeable-Phenotype (%) (Fibroblast; [3]): 14% and 11%; Population Mitochondria Different-Phenotype (%) (Fibroblast; [3]): 0%; Population Mitotic Cells (%) (Fibroblast; [3]): 33% and 40%; Population Normal (%) (Fibroblast; [3]): 98% and 100%; Population Pyknosed Nuclei (%) (Fibroblast; [3]): 27% and 26%; Population Tubulin-Different-Phenotype (%) (Fibroblast; [3]): 38% and 17%; Total Cell Count (Fibroblast; [3]): 197 and 276; Population Apoptotic (%) (Fibroblast; [4]): 76% and 77%; Population Fragmented Nuclei (%) (Fibroblast; [4]): 11% and 12%; Population Healthy Nuclei (%) (Fibroblast; [4]): 46% and 64%; Population Hoechst High Intensity Objects (%) (Fibroblast; [4]): 0%; Population Mitochondria Different-Phenotype (%) (Fibroblast; [4]): 0% and 1%; Population Mitotic Cells (%) (Fibroblast; [4]): 23% and 22%; Population Normal (%) (Fibroblast; [4]): 99% and 100%; Population Pyknosed Nuclei (%) (Fibroblast; [4]): 42% and 22%; Population Tubulin-Different-Phenotype (%) (Fibroblast; [4]): 45% and 39%; Total Cell Count (Fibroblast; [4]): 261 and 279
